Experimental data pooled from the literature.
Compare with care: the assays were run in different laboratories.
Organism: Staphylococcus aureus
Effect on: microbial growth

With COCCCNC(=N)c1ccc(NC(=O)c2ccc(C(=O)Nc3ccc(C(=N)NCCCOC)cc3)cc2)cc1 the MIC was 4 µg/mL.
CC1(C)S[C@@H]2[C@H](NC(=O)COc3ccccc3)C(=O)N2[C@H]1C(=O)O has an MIC of over 128 µg/mL (MRSA; 18 h).
With C=CCn1c(-c2ccc([N+](=O)[O-])cc2)nc2ccc(C)cc21 the MIC was 32 µg/mL (broth dilution; ATCC29213 MSSA).
Cn1cnc2c(F)c(Nc3ccc(Br)cc3Cl)c(C(=O)NOCCO)cc21 has an MIC of over 30 µM (NCTC8325).
The MIC of CC(=O)NC[C@H]1CN(c2ccc(N3CCOCC3)c(F)c2)C(=O)O1 is reported as 2 µg/mL (broth dilution; MRSA NRS382 USA100; drug-resistant strain).
O=C(O)c1cn(C2CC2)c2cc(N3CCNCC3)c(F)cc2c1=O has an MIC of 0.24 µg/mL (broth dilution; ATCC43300).
CCCCCCCCCCCC(=O)Oc1c(C)c(O)c(C(=O)/C=C/c2ccccc2)c(OC)c1C gave an MIC of 5000 µg/mL (broth dilution; ATCC25923).
For C[n+]1c(/C=C/c2c[nH]c3ccccc23)cc(/C=C2\Sc3ccccc3N2CCCN2CCCC2)c2ccccc21.[I-], the MIC was 4 µg/mL (broth dilution; ATCCBAA44).
The MIC of O=C(Nc1ccc2c(c1)CCC2)Nc1ccc(Cl)c(C(F)(F)F)c1 is reported as over 100 µM (NCTC8325; 24 h).
CC(C)Oc1c(NC(=O)c2ccc(NC(=O)[C@H](CC(N)=O)NC(=O)c3ccc(NC(=O)c4ccc(C#N)cn4)cc3)cc2)ccc(C(=O)Nc2ccc(C(=O)O)cc2)c1O gave an MIC of at most 0.03 µg/mL (ATCC29213).
For CO[C@H]1C[C@@H]2CC[C@@H](C)[C@@](O)(O2)C(=O)C(=O)N2CCCC[C@H]2C(=O)O[C@H]([C@H](C)C[C@@H]2CC[C@@H](OC(=O)C(C)(CO)CO)[C@H](OC)C2)CC(=O)[C@H](C)/C=C(\C)[C@@H](O)[C@@H](OC)C(=O)[C@H](C)C[C@H](C)/C=C/C=C/C=C/1C, the MIC was over 30 µM (NCTC8325).
CC(C)Oc1c(NC(=O)c2ccc(NC(=O)[C@H](CC(N)=O)NC(=O)c3ccc(-c4nn[nH]c4-c4ccc(C#N)cc4)cc3)cc2)ccc(C(=O)Nc2ccc(C(=O)O)cc2)c1O gave an MIC of over 64 µg/mL (ATCC29213).
C/C=C(\C)c1cc(O)c(C)c(OC(=O)c2c(C)cc(O)c(Cl)c2O)c1 gave an MIC of 8 µg/mL (broth dilution; 16162).
For COc1cccc(OC)c1C(=O)N[C@@H]1C(=O)N2[C@@H]1SC(C)(C)[C@@H]2C(=O)O, the MIC was 18.8 µM (broth dilution; BAA1707 MRSA; drug-resistant strain).
CCOc1ccc(-c2nc3ccccc3[nH]2)cc1 gave an MIC of 256 µg/mL (broth dilution; ATCC29213 MSSA).
O=C1c2ccccc2-c2n[nH]c3cccc1c23 has an MIC of over 30 µM (NCTC8325).
With OC(Cn1cncn1)(Cn1cncn1)c1ccc(F)cc1F the MIC was over 128 µg/mL (broth dilution; MB2865).
CN1CCN(CCOc2cc(OC3CCOCC3)c3c(Nc4c(Cl)ccc5c4OCO5)ncnc3c2)CC1 has an MIC of over 30 µM (NCTC8325).
The MIC of O=C(O)CN1C(=O)/C(=C/c2c3ccccc3c(-c3ccc(N(c4ccccc4)c4ccccc4)cc3)c3ccccc23)NC1=S is reported as over 1000 µg/mL (broth dilution; ATCC6538).
The MIC of COC(=O)Nc1ccc(-c2nc(N3CCOCC3)c3cnn(C4CCN(C(=O)OC)CC4)c3n2)cc1 is reported as over 30 µM (NCTC8325).
Cc1ccc2nc(-c3ccccc3O)[nH]c2c1 gave an MIC of 128 µg/mL (broth dilution; ATCC29213 MSSA).
